Compound activity as filed in PubChem.
ABCG2 block – inhibitors of human ABCG2 transporter, ABCB1 counter-screen; Q9UNQ0; IgMXP3 cells, JC-1 efflux, flow cytometry; inhibition, % at 6.6 µM; 190,000 tested, 0.1% active; AID 1325;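 active means inhibition above 80%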;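 further: 0% = DMSO and 100% = nicardipine control wells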
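Read-out basis: Efflux inhibition in percent versus controls | Test system: ABCG2 IgMXP3 and barcoded ABCB1 CCRF-Adr cell mix | Quantity: 3 million cells/mL in well | Schedule: 10 min at 25 °C | Control set: Nicardipine as high control, DMSO as low control | Reagent: JC-1 as fluorescent efflux pump substrate | Signal: Flow cytometry of retained JC-1 fluorescence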
Avidin fluor – compound fluoresces at 488/530 nm on avidin beads | compound fluorescence 488/530 nm, flow cytometry; stronger effect = higher value | fluorescence (KMESF) at 10 µM | 220,000 tested, 0.38% active; in the data active means fluorescence above about 47
PKD1 kinase inh – PKD1 (human) kinase inhibition; Q15139; PKD1 kinase fluorescence polarization assay; inhibition, % (concentration not given with the values); 200,000 tested, 0.056% active; AID 797
Target sequence (Q15139 whole entry, looked up): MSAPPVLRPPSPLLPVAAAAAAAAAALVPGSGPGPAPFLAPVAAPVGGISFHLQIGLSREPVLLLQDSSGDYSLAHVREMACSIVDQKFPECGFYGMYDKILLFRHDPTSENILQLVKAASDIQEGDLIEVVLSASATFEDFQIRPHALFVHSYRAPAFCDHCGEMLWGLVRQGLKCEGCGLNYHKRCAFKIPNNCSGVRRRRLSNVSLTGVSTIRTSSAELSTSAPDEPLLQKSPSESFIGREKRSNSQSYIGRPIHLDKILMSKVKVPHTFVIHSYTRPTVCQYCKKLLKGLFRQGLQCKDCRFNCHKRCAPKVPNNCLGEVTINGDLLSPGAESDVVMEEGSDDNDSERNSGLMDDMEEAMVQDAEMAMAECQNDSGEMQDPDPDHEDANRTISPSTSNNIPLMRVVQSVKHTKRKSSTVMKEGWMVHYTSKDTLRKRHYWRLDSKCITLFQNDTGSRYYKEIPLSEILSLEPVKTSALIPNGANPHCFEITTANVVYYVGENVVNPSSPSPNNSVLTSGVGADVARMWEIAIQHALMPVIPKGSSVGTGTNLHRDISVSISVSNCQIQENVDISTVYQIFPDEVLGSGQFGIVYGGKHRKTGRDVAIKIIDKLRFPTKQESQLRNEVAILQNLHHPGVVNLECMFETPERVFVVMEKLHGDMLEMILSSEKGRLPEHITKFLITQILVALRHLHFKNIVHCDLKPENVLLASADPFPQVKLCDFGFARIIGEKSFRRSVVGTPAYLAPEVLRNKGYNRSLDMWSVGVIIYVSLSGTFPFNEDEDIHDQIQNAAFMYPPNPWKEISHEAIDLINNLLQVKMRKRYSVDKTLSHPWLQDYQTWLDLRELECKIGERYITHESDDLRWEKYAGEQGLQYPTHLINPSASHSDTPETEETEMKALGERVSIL
GSH bead fluor – compound fluoresces at 488/530 nm on GSH beads; 190,000 tested, 0.25% active; AID 1776; GSH beads flow cytometry, compound fluorescence 488/530 nm; stronger effect = higher value; fluorescence (KMESF) at 10 µM; in the data active means fluorescence above about 89;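 further: glutathione beads carrying GST-tagged Bcl family fusion proteins plus one bare bead set; values are compound well signal with DMSO vehicle wells as background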
L major viab – inhibitors of Leishmania major promastigote growth; Leishmania major promastigotes, resazurin fluorescence viability; inhibition, % at 10 µM; 200,000 tested, 9% active; AID 1063;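 further: promastigotes grown with compound for 44 hours at 28 °C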
ABCB1 inh – inhibitors of human ABCB1 transporter, ABCG2 counter-screen; CCRF-Adr cells, JC-1 efflux, flow cytometry; inhibition, % at 6.6 µM; 190,000 tested, 0.067% active; in the data active means inhibition above about 40%;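 further: 0% = vehicle and 100% = reference inhibitor; higher value means more JC-1 retained so stronger ABCB1 efflux block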
* hit, by the source's call; / = no result given. The sample as a whole holds a higher share of hits than the screen did. Unless noted, no stated cut-off is given here; in the data, active means inhibition above about 50%; inactive means the rest.

SMILES	ABCG2 block	Avidin fluor	PKD1 kinase inh	GSH bead fluor	L major viab	ABCB1 inh
OC(CSc1ccccc1Cl)CN1CCN(c2ccccc2F)CC1 (stereo not given)	3.0	89*	-3.3	36	64.4*	1.7
Cc1csc(NC(=O)c2ccc(S(=O)(=O)N(C)c3ccccc3)cc2)n1	0.3	4	-9.7	15	98.0*	0.0
Cc1nnc(SCC(=O)c2ccc(C(C)C)cc2)s1	16.6	10	6.7	11	-3.7	0.4
CCN(CC)C(=O)CN(c1cc2c(cc1OC)oc1ccccc12)S(=O)(=O)c1ccc(C)cc1	3.8	38	0.0	13	68.7*	0.9
CC1C/C(=N/Nc2nc3ccccc3[nH]2)CC(C)(C)C1 (stereo not given)	0.4	5	3.5	13	84.9*	0.1
CC1(C)Oc2ccc3ccc(=O)oc3c2C(N2CCCCC2)C1O (stereo not given)	2.7	10	-14.2	17	-1.2	0.8
O=C(OCc1cc(=O)n2c(n1)sc1ccccc12)c1ccc(O)cc1	0.1	16	-6.6	9	58.9*	0.3
O=c1[nH]c(CSc2nc3ccccc3o2)nc2c1cnn2-c1ccccc1	0.7	8	-17.0	255*	-0.4	-0.2
Cc1ccc([N+](=O)[O-])cc1NC(=O)C(Sc1ccccc1)c1ccccc1 (stereo not given)	45.0	5	-2.4	10	-4.8	0.9
COc1ccc(/C(C)=N/NC(=O)CNC(=O)Cc2ccccc2)c(OC)c1	/	6	/	/	/	/
Cc1ccc(NS(=O)(=O)c2ccc3c(c2)NC(=O)CC(=O)N3)cc1C	1.9	58*	-2.1	26	-7.8	0.6
COc1cc(-c2c(C#N)c(=O)[nH]c3c2c(C)nn3-c2ccccc2)ccc1O	0.6	48*	-8.3	17	-10.4	0.2
CCN1CCN(CC(=O)n2c3c(c4ccccc42)CC(C)CC3)CC1 (stereo not given)	1.5	15	2.7	38	100.4*	0.2
CC(=O)Nc1cccc(-c2csc(Nc3cc(C)ccn3)n2)c1	0.0	17	-12.3	12	27.1	0.0
CCOC(=O)C1=C(C)SC2=NS(=O)(=O)CCN21	2.5	20	-7.5	20	-6.1	0.8
O=S(=O)(/N=C(/c1ccccc1)N1CCCCC1)c1ccccc1	1.9	12	-11.5	15	32.0	0.3
Clc1ccc(Cn2nnc(-c3ccccc3)n2)cc1	-0.3	25	-0.8	19	-3.4	0.1
Cc1cccc(-c2nnc(SCC(=O)C(C)(C)C)n2C)c1	/	6	/	/	/	/
Cc1nc(SCn2nnc3ccccc3c2=O)nc(C)c1C	2.6	8	-3.3	258*	-3.0	0.9
CCOC(=O)c1ccc(NC(=S)N(CCN(C)C)Cc2cccs2)cc1	9.7	10	11.5	14	18.1	3.9
CN1CCCC(OC(=O)c2cccc(Cl)c2)C1 (stereo not given)	/	4	/	/	/	/
CCCC1=C([O-])C2N=CC=CC2=[N+](c2ccccn2)C1=O (stereo not given)	3.0	7	-0.7	7	3.5	0.6
OC(COc1ccccc1Cl)CN1CCN(CC(O)COc2ccccc2Cl)CC1 (stereo not given)	1.3	35	-1.5	16	88.4*	1.9
COc1ccc2[nH]cc(CCn3ccc(O)c(C/C=C/c4ccccc4)c3=O)c2c1	5.7	4	6.9	11	100.0*	0.8
CC(C)(C)N(NC(=O)c1ccccc1)C(=O)c1ccc(C(=O)N(NC(=O)c2ccccc2)C(C)(C)C)cc1	7.0	7	7.6	16	20.2	0.2
SMILES	ABCG2 block	Avidin fluor	PKD1 kinase inh	GSH bead fluor	L major viab	ABCB1 inh
CC(C)(C)N(Cc1ccccc1)C(=O)CSc1nnc(CNc2ccc(F)cc2)o1	2.4	20	-4.7	17	100.0*	0.9
CCOC(=O)c1c(-c2ccccc2)c(C(C)=O)c(=O)n(C)c1C	1.6	8	-16.2	21	-7.2	0.2
CCc1ccc(OCC(O)CN2CCC(CN3C(=O)c4cccc5cccc(c45)C3=O)CC2)cc1 (stereo not given)	-0.6	15	-0.3	14	100.3*	3.9
CCCC1C2CN(C(C)C)CC=C2C(C#N)=C(N)C1(C#N)C#N (stereo not given)	1.4	44	-7.3	22	76.4*	0.4
CCOc1cc(CNCc2ccncc2)cc(Cl)c1OC	1.8	6	-8.3	12	88.7*	/
Cc1ccc2nc(-c3ccccc3)c(CN3CCN(c4ccccc4F)CC3)n2c1	0.7	7	-5.9	15	79.8*	0.8
N#CCc1c(C#N)c(N)nc(N2CCCC(O)C2)c1C#N (stereo not given)	-1.4	22	1.2	10	-0.5	-0.3
Cc1ccc(C(=O)CC(=O)COc2ccc(Cl)cc2C)cc1	0.0	5	-12.3	15	91.0*	-0.3
Cc1ccc(Nc2nc(-c3ccc(O)c(O)c3)cs2)nc1	-0.3	9	1.6	10	98.7*	-0.4
COc1ccc(C(=O)C2CCCN(Cc3ccc4nonc4c3)C2)cc1F (stereo not given)	1.1	12	-0.4	14	90.6*	1.1
Cc1ccc(Nc2nnc(SCn3nnc4ccccc4c3=O)s2)cc1	56.1	12	-0.3	37	69.2*	1.6
Cc1ccc(CNC(=O)c2ccc(C#CC(C)(C)O)s2)cc1	3.6	13	-6.3	34	-0.8	-0.6
O=C(CSc1nc2ccccc2o1)N1c2ccccc2Sc2ccc(C(F)(F)F)cc21	4.4	13	-7.5	16	79.7*	0.6
CCCOc1nc(N)c(C#N)c(-c2ccccc2F)c1C#N	3.5	10	-3.0	13	12.0	0.1
CCn1ccnc1CN(C)Cc1cn(-c2ccccc2)nc1-c1ccc(OC)cc1F	1.4	9	0.6	8	37.2	3.1
FC(F)(F)c1cccc(Cn2c3[n+](c4ccc(C(F)(F)F)cc42)CCCCC3)c1	-0.1	27	3.0	6	-4.9	-0.4
O=[N+]([O-])c1ccc(N/N=C/c2sc(N3CCOCC3)nc2-c2ccccc2)c(S(=O)(=O)Nc2ccccc2Cl)c1	1.8	11	0.1	17	69.7*	8.5
CC(C)CCN1C(=O)c2ccc(C(=O)OCn3nnc4ccccc4c3=O)cc2C1=O	43.5	7	-4.6	19	1.7	5.4
CCOC(=O)c1ccc(NC(=O)CSCc2ccco2)cc1	0.2	6	0.0	24	88.6*	-0.4
COc1ccc(Cl)cc1N(CC(=O)NC(C)(C)C)S(=O)(=O)c1ccc(C)c([N+](=O)[O-])c1	30.5	14	-8.5	15	96.0*	11.7
N/C(=N\OC(=O)Nc1ccccc1)c1ncc([N+](=O)[O-])s1	/	7	/	/	/	/
CCOc1cc(/C=N/NC(=O)CN2CCOCC2)ccc1OCc1ccccc1	10.8	13	-8.6	14	5.9	0.6
